Bioassay records as filed in PubChem BioAssay.
PMI act satM6P – increases human PMI activity with near-saturating mannose 6-phosphate. P34949. coupled PMI enzyme assay, resazurin fluorescence, 20 min; hits give high values; 1 = untreated enzyme, 0 = substrate-free blank. activation factor at 20 µM. 0.34% of 190,000 active;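 active = activation factor of 2 or more at 20 µM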
Target sequence (P34949 whole entry, looked up): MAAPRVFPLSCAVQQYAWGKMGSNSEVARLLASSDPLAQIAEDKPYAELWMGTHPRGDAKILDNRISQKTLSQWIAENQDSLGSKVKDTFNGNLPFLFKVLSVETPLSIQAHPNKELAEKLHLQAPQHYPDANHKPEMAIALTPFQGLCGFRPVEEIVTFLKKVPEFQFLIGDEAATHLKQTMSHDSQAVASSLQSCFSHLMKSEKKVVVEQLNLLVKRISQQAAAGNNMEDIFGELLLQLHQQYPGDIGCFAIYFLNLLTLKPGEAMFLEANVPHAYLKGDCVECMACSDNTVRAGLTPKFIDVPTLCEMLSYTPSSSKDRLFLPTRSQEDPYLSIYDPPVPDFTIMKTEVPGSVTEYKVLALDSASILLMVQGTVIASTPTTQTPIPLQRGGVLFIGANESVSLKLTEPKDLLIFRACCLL
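Test system: human PMI in coupled enzyme assay; Input: PMI at 15 ng/mL final; Medium: HEPES buffer, pH 7.4; Schedule: 20 min incubation at room temperature; Technique: resorufin fluorescence at Ex 544/Em 590 nm; Compound: 20 µM single dose; Probe or stimulus: Near-saturating mannose-6-phosphate, 1.0 mM.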
FLuc inh counter – counter-screen for luciferase assay inhibitors: firefly luciferase inhibition. ATPLite firefly luciferase biochemical luminescence, 10 min. inhibition, % at 10 µM. 1.5% of 200,000 active. AID 1006;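 active = inhibition above about 50% when tested at 10 µM, limit read from the data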
Diaph act CS – diaphorase activation or chemical reduction counter-screen | Diaphorase/resazurin coupled assay, resorufin fluorescence, 16 min; hits give high values; 1 = vehicle wells, 0 = NADH-free wells | activation factor at 20 µM | 0.005% of 190,000 active;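 active = diaphorase activity raised at least twofold by the compound at 20 µM; inactive = activation factor below 2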
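Assay system: bacterial diaphorase enzyme (C. kluyveri) / Input: enzyme 0.07 U/mL final / Medium: 50 mM HEPES pH 7.4 with 4.542 mM MgCl2, 0.005% Tween 20 / Doses: single compound dose of 20 µM, 1% DMSO final / Incubation: 16 min enzyme reaction, ambient temperature / Signal: fluorescence, excitation 544 nm and emission 590 nm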
FLuc act counter – firefly luciferase counter-screen for stimulation assays; P08659; ATPlite luciferase biochemical, luminescence, 10 min; 0 = ATP-free wells, 1 = DMSO control; activation factor at 10 µM; 200,000 tested, under 10 active; AID 1027;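 active = luciferase activation factor, scaled between plate controls, of at least 2 with compound at 10 µM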
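Material: Luciferase/luciferin reagent mix; Doses: test compounds dosed from 2 mM stocks in 100% DMSO; Schedule: 10 min incubation after luciferase reagent addition, room temperature; Measured by: luminescence from luciferase reaction; Read-out: luminescence gain marking luciferase activators.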
Diaph inh CS – diaphorase inhibition or chemical oxidation counter-screen | diaphorase resazurin-to-resorufin fluorescence, NADH, 16 min; bacterial (C. kluyveri) enzyme, not human | inhibition, % at 20 µM | 0.69% of 190,000 active | AID 1217;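 active = primary screen inhibition at 20 µM above a set limit, cut at about 50% in these data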;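 note: plate controls were DMSO with full reaction for no effect and wells lacking NADH for full effect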
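System: Bacterial diaphorase enzyme (C. kluyveri) | Incubation: 16-min room-temperature incubation before reading | Benchmarks: No-NADH positive control and DMSO neutral control | Measured by: Resorufin fluorescence 544/590 nm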
PMI act – increases human mannose-6-phosphate isomerase activity; purified human PMI, coupled resazurin fluorescence, 20 min; hits give high values; 1 = vehicle control, 0 substrate-free wells; activation factor at 20 µM; 0.005% of 190,000 active; P34949;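 active = activation factor of 2 or more at 20 µM, relative to plate controls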
An asterisk follows results filed as active. Compounds with a hit are over-represented: about 2.5% of the library has one in this group of screens.

SMILES	PMI act satM6P	FLuc inh counter	Diaph act CS	FLuc act counter	Diaph inh CS	PMI act
O=[N+]([O-])/C(=C\Nc1ccccc1Cl)S(=O)(=O)c1ccccc1	2.4*	1.4	0.9	1	6.7	1.4
CC(C)CSC1=NSC2=NC(=O)/C(=C\c3coc4ccccc4c3=O)C(=N)N12	2*	2.1	0.7	1	32.3	1.6
Cc1cc(Cl)c2ccccc2n1	1	1.8	0.9	1	5.7	1.1
Cn1c(=O)c2c(nc(Sc3ncnn3CC(=O)NC(C)(C)C)n2C)n(C)c1=O	1.1	-3.8	1	1	3.4	1.1
Cc1cccc(N2CCN(S(=O)(=O)c3cccc4nonc34)CC2)c1C	1	-8.6	0.9	1.1	14.4	0.9
c1coc(-c2nc(-c3ccco3)c(-c3ccco3)nc2-c2ccco2)c1	0.8	-0.9	0.1	1	94.1*	0.9
N#Cc1c2n(c3c(=S)nc[nH]c13)CCCCC2	1	1.4	0.5	1	54.3*	0.9
O=C(CSc1nc2ccccc2c(=O)[nH]1)c1cccs1	0.9	-1.4	0.8	1	15.5	0.9
NS(=O)(=O)c1ccc(CCNC(=O)c2cc(-c3ccc(Br)cc3)nc3ccccc23)cc1	1	3.6	1	1	-4.2	0.9
CCOC(=O)C1=C(C)NC(=S)NC1/C=C/c1ccccc1 (configuration not stated)	1	-1.5	0.9	1	5.3	0.9
C(=N\Nc1nc2ccccc2[nH]1)/c1ccncc1	1	26.9	1	0.7	3.3	1.1
Cc1occc1C(=O)Nc1ccc2c(c1)CCC2	0.9	24.2	0.8	0.8	21.0	0.9
CCOC(=O)CN=C/C(C(C)=O)=C(/C)O	1	-7.7	0.9	1.1	9.0	1
COc1ccccc1-c1nnc(NC(=O)CSc2nncn2C)s1	1	93.8*	0.9	0.1	8.3	1
O=C(Nc1ccc(CCC(=O)N2CCCC2)cc1)c1ncn[nH]1	1	0.2	0.9	1	9.2	1
C/C(=N\N=c1/scc(C)n1Cc1ccco1)c1cccc([N+](=O)[O-])c1	1.1	-3.7	0.9	1	9.5	1
COC(=O)c1ccc(-c2nc(O)c(C)s2)cc1	1	15.2	1	0.8	0.1	0.8
Cc1cccc(-c2nnc(-c3ccc(N)cc3)o2)c1	0.9	56.2*	0.9	0.4	9.2	0.9
N/C(=N\OC(=O)c1cccc2ccccc12)c1cccc([N+](=O)[O-])c1	1	2.0	0.8	1	22.2	0.9
CNc1cc([N+](=O)[O-])ccc1N/C=C/C(=O)c1ccc2c(c1)OCO2	1.2	-0.1	1	1	2.6	1.3
Cc1cc(C2=NNC(=NC3CCCCC3)SC2)c(C)n1-c1c(C)n(C)n(-c2ccccc2)c1=O	0.9	0.0	0.9	1	8.8	1
COCCn1c(=O)c2cc3c(=O)n(CCOC)c(=O)c3cc2c1=O	1	-3.7	0.9	1	7.6	1
COCCNC(=O)C(c1cccnc1)N(Cc1ccccc1)C(=O)Cn1nnc2ccccc21 (configuration not stated)	1.1	-4.8	1	1	0.0	1
CCc1ccc(C(=O)Nc2nnn(CC)n2)cc1	1	86.7*	1	0.1	3.7	1
Cc1ccc(C(=O)Nc2nccs2)cc1	1	83.1*	0.9	0.2	10.0	1
SMILES	PMI act satM6P	FLuc inh counter	Diaph act CS	FLuc act counter	Diaph inh CS	PMI act
c1ccc(-c2csc(Nc3ncccn3)n2)cc1	1.1	27.8	0.9	0.7	7.2	1
COc1ccc(/C=N/Nc2ncnc(Cl)c2N)cc1OC	1.2	15.9	0.8	0.8	19.4	1.1
Cc1ccc(-c2nnc(-c3cccc(Br)c3)o2)cc1	1	23.3	0.9	0.8	8.2	0.9
COc1ccc2[nH]c3nc(SCc4nnc(-c5ccccc5)o4)nnc3c2c1	1	-3.6	0.9	1	10.2	1
Cc1ccc(NC(=O)N2CCC(=O)N2)cc1	2*	-1.7	0.9	1	5.3	1.3
CSc1sc2ccccc2[n+]1CCCS(=O)(=O)[O-]	2*	-9.1	0.9	1.1	8.1	1.4
O=C(Nc1cccc(NS(=O)(=O)c2ccc(S(=O)(=O)NC3CC3)cc2)c1)c1ccccn1	1	-7.9	0.9	1.1	14.0	1
NC(=O)c1ccccc1N/C=C/C(=O)c1ccco1	1	39.6	0.8	0.6	23.2	0.9
Clc1ccc2nc(-c3ccc4c(c3)OCO4)cn2c1	1	93.0*	0.9	0.1	7.4	1.3
COc1ccc(N/C=C\C(=O)c2ccc3c(c2)OCO3)cc1OC	0.8	59.7*	0.9	0.4	9.4	0.9
Cc1nnc(Sc2cc(NCCCO)c([N+](=O)[O-])c3nonc23)s1	0.6	-4.4	0.4	1	59.3*	0.7
Oc1c(CN2CCN(c3ccccn3)CC2)cc(Cl)c2cccnc12	0.4	-4.3	0.5	1	53.0*	0.5
CC1CCN(C(=O)CCc2ccc(S(=O)(=O)NC(C)C)cc2)CC1	0.9	-1.7	0.8	1	15.9	1
CCn1c(-c2ccc(N(C)C)cc2)nc2ccccc21	1	84.8*	0.9	0.2	8.3	0.9
COc1ccc2nc(NC(=O)c3ccccc3-c3ccccc3C(=O)O)sc2c1	1	-6.1	1.1	1.1	-10.3	1.1
Clc1ccc2c(c1)C1OCCC1C(c1ccco1)N2 (configuration not stated)	1.3	54.4*	0.9	0.5	8.5	1.2
O=C(O)c1ccc(Cl)c2c1C1C=CCC1C(c1ccccn1)N2 (configuration not stated)	1.8	1.9	0.4	1	55.7*	1.6
C=C(C)C1CC=C(C)/C(=N/NC(=O)COc2ccc(C)cc2)C1 (configuration not stated)	1	-4.0	1	1	1.4	1
Clc1cncc(Cl)c1NNc1c2ccccc2nc2ccccc12	2.2*	1.1	0.8	1	15.6	1.6
CCN1CCN(Cc2ccc(NC(=O)Nc3ccc(OC)cc3)cc2)CC1	0.9	-1.3	0.9	1	9.4	0.9
O=[N+]([O-])c1ccc2oc(-c3ccccc3)nc2c1	1.1	18.2	1	0.8	-3.0	1
Cc1ccc(/C=N/c2sc3c(c2C#N)CCCCC3)o1	0.8	91.5*	0.8	0.1	15.8	0.6
O=C(c1cccs1)N1CCc2c([nH]c3ccccc23)C1c1ccccn1 (configuration not stated)	0.7	-2.4	0.5	1	50.5*	0.8
